SENP8 block-1 = inhibitors of human SENP8 protease; Q96LD8; recombinant SENP8, Nedd8 substrate fluorescence; inhibition, % at 20 µM; actives 0.64% (n = 360,000); AID 602440; in the data active = inhibition mostly above about 40%, no sharp cut-off; inactive = mostly below about 27%
SENP6 inh = blocks the human protease SENP6; inhibition, % at 10 µM; Recombinant SENP6 catalytic domain, aminoluciferin luminescence; AID 2599; actives 1.8% (n = 330,000);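 active = inhibition above about 50% at the single tested dose, limit read from the data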
SENP8 block-2 = blocks the human protease SENP8; AID 2540; actives 1.2% (n = 330,000); purified SENP8, Z-RLRGG-aminoluciferin cleavage, luminescence; Q96LD8; inhibition, % at 10 µM; in the data active = inhibition above about 50%
SENP1 FRET inh = blocks the human SENP1 SUMO protease catalytic domain | inhibition, % at 10 µM | AID 624204 | Q9P0U3 | actives 0.21% (n = 360,000) | recombinant SENP1 catalytic domain, CyPet-SUMO1-YPet FRET cleavage;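 active = inhibition at least 30% at 10 µM, raw YFP signal under a set limit, fluorescence ratio 0.5 to 1.5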
Target sequence (Q9P0U3 419-644 limits assumed): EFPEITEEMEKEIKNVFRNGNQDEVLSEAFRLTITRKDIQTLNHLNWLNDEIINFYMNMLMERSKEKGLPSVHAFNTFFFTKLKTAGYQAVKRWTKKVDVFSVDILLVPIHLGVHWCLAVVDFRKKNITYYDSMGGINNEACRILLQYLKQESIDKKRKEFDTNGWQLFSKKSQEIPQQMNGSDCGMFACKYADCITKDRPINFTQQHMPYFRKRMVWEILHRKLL
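Controls: no-enzyme wells low, DMSO-plus-enzyme wells high control. Test system: human recombinant His6-tagged SENP1 catalytic domain enzyme. Reagent: SFCypet-SUMO1-SFYpet FRET protein substrate, 25 nM final. Doses: one dose per compound, 10 µM, 0.5% DMSO. Detection: FRET, CFP and YFP emission. Timing: 50 min reaction at room temperature.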
SENP7 inh = blocks the human protease SENP7; actives 1.5% (n = 330,000); recombinant SENP7, Z-RLRGG-aminoluciferin luminescence, 40 min; inhibition, % at 5 µM; AID 434973;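 active = inhibition above about 50% at the single test dose, limit read from the data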
SENP8 conf = human SENP8 inhibition, confirmed; shares compounds with SENP7 inh; Recombinant SENP8, Z-RLRGG-aminoluciferin luminescence, 60 min; inhibition, % at 12.5 µM; actives 40% (n = 6,200);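 active = mean inhibition across replicates above about 50%, limit read from the data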
SENP6 confirm = human SENP6 inhibition, confirmed | actives 58% (n = 6,200) | recombinant SENP6, Z-RLRGG-aminoluciferin luminescence | shares compounds with SENP7 inh | inhibition, % at 12.5 µM
SENP7 conf = confirmation of human SENP7 protease inhibitors; shares compounds with SENP7 inh; recombinant SENP7, Z-RLRGG-aminoluciferin luminescence, 40 min; inhibition, % at 12.5 µM; actives 69% (n = 6,200)
Casp3 SENP sel = inhibits human caspase-3 in SENP selectivity test | purified caspase-3, Z-DEVD-aminoluciferin luminescence, 60 min | actives 60% (n = 6,200) | inhibition, % at 12.5 µM | shares compounds with SENP7 inh;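 active = mean inhibition above about 50%, limit read from the data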
Target sequence (P42574 28-227 limits assumed): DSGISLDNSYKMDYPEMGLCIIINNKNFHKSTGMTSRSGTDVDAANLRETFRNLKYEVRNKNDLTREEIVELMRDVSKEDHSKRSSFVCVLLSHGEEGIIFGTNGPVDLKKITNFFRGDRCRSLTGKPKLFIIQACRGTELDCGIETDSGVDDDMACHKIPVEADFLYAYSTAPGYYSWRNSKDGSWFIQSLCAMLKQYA
SENP luc ctr = luminescence interference (SENP counter-screen) | actives 39% (n = 6,200) | Pre-incubated SENP8/Z-RLRGG-aminoluciferin, luciferase luminescence interference | inhibition, % at 12.5 µM | shares compounds with SENP7 inh;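 active = mean inhibition above about 50% when retested at one dose, limit read from the data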
Large screens that a line does not name were inactive (follow-up assays come after a bar, where shown). The list is not random: actives were taken first. Their share in the collection is about 2.5%.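 Rule for the calls, unless noted: active = mean inhibition above about 50% in the one-dose retest (limit read from the data); inactive = the rest.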

CC1(C)CC(=O)c2sc(NC(=O)c3ccccc3)nc2C1	SENP8 block-2 55, SENP7 inh 57 (no result: SENP8 block-1, SENP1 FRET inh) | SENP8 conf 60 | SENP6 confirm 51 | SENP7 conf 65 | Casp3 SENP sel 75 | SENP luc ctr 64
O=C(NCCc1ccccc1)c1ccc2c(c1)OCCO2	SENP6 inh 72, SENP7 inh 80 | SENP8 conf 73 | SENP6 confirm 70 | SENP7 conf 89 | Casp3 SENP sel 87 | SENP luc ctr 75
O=C(NCC1COc2ccccc2O1)C1C2C=CC3(CN(Cc4ccccc4Cl)C(=O)C13)O2 (centres undefined)	none
COc1ccc(CCC(=O)N2CCN(S(=O)(=O)c3cccc(C(F)(F)F)c3)CC2)cc1OC	none
CCOc1ncccc1C(=O)Nc1cc2c(cc1Br)OCCO2	none
COc1cc([N+](=O)[O-])cc(/C=N/NC(=O)c2cccnc2)c1O	none
CSc1ccc(C2NN=C(c3ccccc3)S2)cc1 (centres undefined)	SENP6 inh 92, SENP8 block-2 93, SENP7 inh 99 | SENP8 conf 52 | SENP6 confirm 53 | SENP7 conf inactive | Casp3 SENP sel 60 | SENP luc ctr inactive
O=C(NCCCN1CCOCC1)c1cccnc1SCc1ccccc1Cl	none
CCOc1ccc(C(=O)/C=C/c2ccc(SC)cc2)cc1	none
O=C(Nc1ccc2c(c1)CCC2)c1ccc(F)cc1	SENP6 inh 87, SENP7 inh 87 | SENP8 conf 85 | SENP6 confirm 84 | SENP7 conf 96 | Casp3 SENP sel 82 | SENP luc ctr 80
Nc1nonc1C(=O)NCCNS(=O)(=O)c1ccc(Br)cc1	SENP7 inh 90.0 | SENP8 conf inactive | SENP6 confirm inactive | SENP7 conf inactive | Casp3 SENP sel inactive | SENP luc ctr inactive
Cc1cccc(/C=N/NC(=O)C(C)Nc2cccc3ccccc23)n1 (centres undefined)	SENP6 inh 88, SENP8 block-2 78 | SENP8 conf inactive | SENP6 confirm inactive | SENP7 conf inactive | Casp3 SENP sel inactive | SENP luc ctr inactive
Cc1ccc(-n2ncc3c(SCC(N)=O)ncnc32)cc1C	SENP8 block-2 57.0 | SENP8 conf inactive | SENP6 confirm inactive | SENP7 conf inactive | Casp3 SENP sel inactive | SENP luc ctr inactive
O=C(CSc1nc2ccccc2o1)c1ccccc1	SENP6 inh 66.9, SENP7 inh 70.9 | SENP8 conf 68.3 | SENP6 confirm 69.1 | SENP7 conf 84.6 | Casp3 SENP sel 61.2 | SENP luc ctr 62.2
CCNc1nc(NCC)nc(N/N=C/c2ccc(N(C)C)cc2)n1	none
CCOC(=O)CNC(=O)CSc1nnc(NC(=O)c2ccc3c(c2)OCO3)s1	SENP6 inh 54, SENP8 block-2 54, SENP7 inh 79 | SENP8 conf inactive | SENP6 confirm inactive | SENP7 conf inactive | Casp3 SENP sel inactive | SENP luc ctr inactive
Cc1csc(-c2cnn(-c3ccccc3)c2NC(=O)c2ccc(C(F)(F)F)cc2)n1	none
Cc1nc(Nc2ccc(F)cc2)nc(Nc2ccc(F)cc2)c1[N+](=O)[O-]	none
Cc1ccc(S(=O)(=O)NCCNC(=O)c2ccc(C)nc2)cc1	none
COc1ccc2oc(C(=O)Nc3nnc(C)s3)c(C)c2c1	SENP7 inh 62 | SENP8 conf inactive | SENP6 confirm inactive | SENP7 conf inactive | Casp3 SENP sel inactive | SENP luc ctr inactive
O=C(CSc1nnc(NC(=O)c2c(F)cccc2F)s1)NCc1ccc(F)cc1	none
Cc1ccc2c(c1)c1c(c(=O)n(-c3ccccc3C)c(=O)n1CC(=O)NCC1CCCO1)n2C (centres undefined)	none
COCCOC(=O)CSc1ncccc1-c1nc2cc(C)c(C)cc2[nH]1	SENP8 block-2 92.8, SENP7 inh 95.3 | SENP8 conf 93.4 | SENP6 confirm 95.6 | SENP7 conf 102.1 | Casp3 SENP sel 96.3 | SENP luc ctr 95.5
COc1ccc2c(c1)C(CC(C)=O)N(c1ccc(-c3cccs3)cc1)C(c1ccsc1)=C2 (centres undefined)	none (no result: SENP6 inh, SENP8 block-2, SENP7 inh)
